We go through nine compounds from ChEMBL document CHEMBL4665767, “Synthesis and biological evaluation of semi-synthetic albocycline analogs” (2020).

The structures appear in SMILES notation. Converted amounts (≈) assume the structure as drawn. The source made the active and inactive calls. The calls are words filed in the database; no cut-off is given here.

One assay relates to Pseudomonas aeruginosa. The assay can be described thus: Antibacterial activity against Pseudomonas aeruginosa. In kind it is functional, organism-based. The gist of the method:
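Twofold serial dilutions in 96-well microtiter plates from a 10 mg/mL DMSO starting concentration; DMSO solvent control, kanamycin positive control. Wells inoculated with 1:100 dilution of overnight cultures (P. aeruginosa strain PA10). Incubated 37 °C for 24 h; MIC scored as lowest well showing growth inhibition.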

A further assay concerns Acinetobacter baumannii. The assay can be described thus: Antibacterial activity against Acinetobacter baumannii. In kind it is functional, organism-based.
Another assay relates to Escherichia coli. The assay can be described thus: Antibacterial activity against Escherichia coli. In kind it is functional, organism-based.
In assay [1] the test system is Staphylococcus aureus. The assay can be described thus: Antibacterial activity against methicillin resistant Staphylococcus aureus USA300. In kind it is functional. The gist of the method:
(§1)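 Broth microdilution MIC in Mueller Hinton broth. Stocks 12.8 mg/mL in DMSO, serially diluted twofold, 2 µL added per well (top final 256 µg/mL). Inoculum grown at 37 °C, 200 rpm to OD600 0.18, then diluted to 3x10^5 cells/mL final, checked by plate count. Incubated 16-24 h at 37 °C, technical duplicates. MIC read as lowest concentration with visible growth inhibition.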

Assay [2] deals with Staphylococcus aureus. The assay can be described thus: Antibacterial activity against methicillin sensitive Staphylococcus aureus UAMS1. It counts as functional. The gist of the method: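 Broth microdilution in Mueller Hinton broth; DMSO stocks (12.8 mg/mL) serially diluted, 2 µL added per well, giving up to 256 µg/mL. Inoculum grown at 37 °C, 200 rpm to OD600 0.18, diluted to final 3x10^5 cells/mL, count confirmed by plating. Technical duplicate; 16-24 h at 37 °C; MIC = lowest concentration with visual growth inhibition.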

For assay [3], the system named is Staphylococcus aureus. The assay can be described thus: Antibacterial activity against vancomycin-resistant Staphylococcus aureus. In kind it is functional. The gist of the method: as §1
For assay [4], the system named is Staphylococcus aureus. The assay can be described thus: Antibacterial activity against vancomycin-intermediate Staphylococcus aureus. In kind it is functional. The gist of the method:
as §1

The test system of assay [5] is Staphylococcus aureus. The assay can be described thus: Antibacterial activity against methicillin resistant Staphylococcus aureus. It counts as functional. The procedure, abridged:
as §1

The subject of assay [6] is Staphylococcus aureus. The assay can be described thus: Potency index, ratio of albocycline MIC to test compound MIC for methicillin resistant Staphylococcus aureus USA300. In kind it is functional.

By MIC is commonly meant the least concentration at which growth counts as inhibited. Higher therefore signals weaker potency. On to `CO[C@H]1/C=C/[C@@](C)(O)C(SCCN)CC(=O)O[C@H](C)[C@@H](C)CC/C=C/1C` (mixture of isomers), for which the outcome with Pseudomonas aeruginosa, in the assay with Acinetobacter baumannii and with Escherichia coli was inactive. Also, the results for the MIC in the assay with Staphylococcus aureus [1] and against Staphylococcus aureus [2] were 256 µg/mL and 128 µg/mL, respectively.
Regarding `C#CCO[C@@]1(C)/C=C/C(=O)O[C@H](C)[C@@H](C)CC/C=C(\C)[C@@H](OC)/C=C/1`, the MIC with Staphylococcus aureus [2] was greater than 256 µg/mL.
On to `CO[C@H]1/C=C/[C@@](C)(O)/C=C/C(=O)O[C@H](C)[C@@H](C)CC/C=C/1COP(=O)(Oc1ccccc1)Oc1ccccc1`, for which the MIC with Staphylococcus aureus [1] and against Staphylococcus aureus [2] was greater than 256 µg/mL in each case.
The compound `CO[C@H]1/C=C/[C@@](C)(O)/C=C/C(=O)O[C@H](C)[C@@H](C)CC/C=C/1C=O` registered an MIC against Staphylococcus aureus [2] of 32 µg/mL (≈ 99.3 µM).
On the same count and under the same terms, next, `COC/C1=C\CC[C@H](C)[C@@H](C)OC(=O)/C=C/[C@](C)(O)/C=C/[C@@H]1OC`: 128 µg/mL (≈ 378 µM).
As to `C/C1=C\CC[C@H](C)[C@@H](C)OC(=O)/C=C/[C@](C)(O)/C=C/[C@@H]1O`, the minimal inhibitory concentration (MIC) in the assay on Staphylococcus aureus [1] was 4 µg/mL (≈ 13.6 µM); against Staphylococcus aureus [2], 8 µg/mL (≈ 27.2 µM).
Consider `CO[C@H]1/C=C/[C@@](C)(O)/C=C/C(=O)O[C@H](C)[C@@H](C)CC/C=C/1CO`, for which the lowest concentration to inhibit growth in the assay on Staphylococcus aureus [2] (MIC) was 32 µg/mL (≈ 98.6 µM).
For `CO[C@H]1/C=C/[C@@](C)(O)/C=C/C(=O)O[C@H](C)[C@@H](C)CC/C=C/1C`, the MIC is 0.5 µg/mL (≈ 1.62 µM) against Staphylococcus aureus [3]; 0.5 µg/mL (≈ 1.62 µM) in the assay with Staphylococcus aureus [4]; 0.5 µg/mL (≈ 1.62 µM) with Staphylococcus aureus [5]; 2 µg/mL (≈ 6.48 µM) against Staphylococcus aureus [1]; 2 µg/mL (≈ 6.48 µM) in the assay on Staphylococcus aureus [2].
As to `CO[C@H]1/C=C/[C@@](C)(OC(=O)c2ccc(F)cc2)/C=C/C(=O)O[C@H](C)[C@@H](C)CC/C=C/1C`, the Ratio with Staphylococcus aureus [6] came to 2. Further, the MIC against Staphylococcus aureus [1] and in the assay with Staphylococcus aureus [2] was 1 µg/mL (≈ 2.32 µM) in each case.
